The values that follow come from ChEMBL document CHEMBL5357047, “The development of thymol-isatin hybrids as broad-spectrum antibacterial agents with potent anti-MRSA activity” (RSC Med Chem, 2024).

In brackets after ≈: the same amount, converted by molar mass. Activity calls are given as the source filed them.

As a reminder, the MBC is the smallest concentration meeting the test's criterion for killing. In general, inhibition refers to the change of the read-out against control, counted positive when it falls.

The subject of one assay is Pseudomonas aeruginosa. The assay is described as follows: Antibacterial activity against Pseudomonas aeruginosa MTCC 424 assessed as inhibition of bacterial growth at 50 uM measured after 48 hrs by agar well diffusion method. It counts as functional. To be noted: read-out: IZ. (Agar diffusion results depend on both activity and mobility in agar.)
In assay [1] the test system is Staphylococcus epidermidis. The assay is described as follows: Antibacterial activity against Staphylococcus epidermidis MTCC 435 assessed as inhibition of bacterial growth at 50 uM measured after 48 hrs by agar well diffusion method. It is filed as functional. To be noted: read-out: IZ.
Assay [2] relates to Staphylococcus aureus. Nature of the assay: Anti-biofilm activity against Methicillin-resistant Staphylococcus aureus assessed as reduction in integrated density of biofilms at 1/2 to 2XMIC measured after 48 hrs by Syto-9 staining based fluorescence microscopy. It is filed as functional, organism-based. Summed up: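 After PBS washes, stained with SYTO-9 ([…]) 15 min at 25 °C and imaged by fluorescence microscopy (excitation 480 nm). Integrated density quantified from images. Triplicate, mean ± SD.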

In assay [3] the test system is Staphylococcus aureus. The assay is described as follows: Anti-biofilm activity against Methicillin-resistant Staphylococcus aureus assessed as interruption in well organized and aggregated biofilm at 1/2 to 2X MIC measured after 48 hrs by scanning electron microscopy. It is filed as functional, organism-based.
Another assay has as its system Escherichia coli. The assay is described as follows: Antibacterial activity against clinically isolated Escherichia coli RBRJ013 assessed as inhibition of bacterial growth at 50 uM measured after 48 hrs by agar well diffusion method. It counts as functional. Conditions: read-out: IZ.
The test system of assay [4] is Staphylococcus aureus. The assay is described as follows: Antibacterial activity against Methicillin-resistant Staphylococcus aureus ATCC 33591 assessed as inhibition of bacterial growth at 50 uM measured after 48 hrs by agar well diffusion method. It is filed as functional. To be noted: read-out: IZ. The method in brief: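 Agar well diffusion on Mueller Hinton agar seeded with bacteria at 0.5 McFarland. […] Incubated 48 h at 37 °C aerobically; zone of inhibition diameter (mm) measured. Triplicate.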

Assay [5] relates to Staphylococcus aureus. Nature of the assay: Anti-biofilm activity against Methicillin-resistant Staphylococcus aureus assessed as reduction in biofilm formation at 1XMIC measured after 48 hrs by crystal violet staining based analysis. It counts as functional. The method in brief: (§1)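 Non-adherent cells washed off with water, stained with 0.5% crystal violet 30 min at 25 °C, dye eluted with 95% ethanol, OD 545 nm. Reported as % reduction versus untreated control. Triplicate.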

A further assay has as its system Galleria mellonella. The assay is described as follows: Modulation of immune response in MRSA-infected Galleria mellonella systemic infection model assessed as reduction in haemocytes in larva's circulating lymph at 10 mg/kg measured after 24 to 48 hrs by fluorescent microscopic analysis. It counts as functional, organism-based. To be noted: time 24-48 hrs. Summed up: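 Galleria mellonella larvae (0.2–0.4 g, ten per group) injected in the last proleg with MRSA, 5 × 10^8 cells per larva, then given 10 mg kg−1 compound; kept at 37 °C. Hemolymph collected on ice at 24 and 48 h post inoculation, diluted in PBS, counted with an automated cell counter and viewed with trypan blue (0.1%) under a fluorescent microscope.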

Assay [6] relates to Staphylococcus aureus. The assay is described as follows: Anti-biofilm activity against Methicillin-resistant Staphylococcus aureus assessed as reduction in biofilm formation at 1/2XMIC measured after 48 hrs by crystal violet staining based analysis. It is filed as functional. Summed up: as §1
In assay [7] the test system is Staphylococcus aureus. The assay is described as follows: Anti-biofilm activity against Methicillin-resistant Staphylococcus aureus assessed as reduction in biofilm formation at 2XMIC measured after 48 hrs by crystal violet staining based analysis. It counts as functional. The method in brief: as §1
The test system of assay [8] is Staphylococcus aureus. Nature of the assay: Anti-biofilm activity against Methicillin-resistant Staphylococcus aureus assessed as mean thickness of biofilm at 1XMIC measured after 48 hrs by crystal violet staining based phase contrast microscopy (reference value: 15.03+/-1.63 um). It is filed as functional.
Assay [9] deals with Staphylococcus epidermidis. Nature of the assay: Bactericidal activity against Staphylococcus epidermidis MTCC 435 assessed as inhibition of bacterial growth measured after 48 hrs by agar plate method. It counts as functional. Summed up:
(§2)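 MBC: 10 μL from wells showing no INT colour change after broth microdilution subcultured on drug-free Mueller Hinton agar, 48 h at 37 °C aerobically; lowest concentration with no visible growth taken as MBC (μM). Triplicate.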

Assay [10] concerns Staphylococcus aureus. The assay is described as follows: Anti-biofilm activity against Methicillin-resistant Staphylococcus aureus assessed as biofilm volume/area at 1/2XMIC measured after 48 hrs by crystal violet staining based phase contrast microscopy (reference value: 18.37 +/-1.14 um3/um2). It is filed as functional.
The test system of assay [11] is Staphylococcus aureus. Nature of the assay: Anti-biofilm activity against Methicillin-resistant Staphylococcus aureus assessed as biofilm substrate coverage at 2XMIC measured after 48 hrs by crystal violet staining based phase contrast microscopy (reference value: 81.43+/-3.57%). It is filed as functional.
The subject of assay [12] is Staphylococcus aureus. The assay is described as follows: Antibacterial activity against clinically isolated Methicillin-resistant Staphylococcus aureus assessed as inhibition of bacterial growth at 50 uM measured after 48 hrs by agar well diffusion method. It is filed as functional. To be noted: read-out: IZ.
In assay [13] the test system is Staphylococcus aureus. Nature of the assay: Bactericidal activity against clinically isolated Staphylococcus aureus RBRJ010 assessed as inhibition of bacterial growth measured after 48 hrs by agar plate method. It is filed as functional. The method in brief:
as §2

The subject of assay [14] is Staphylococcus aureus. Nature of the assay: Anti-biofilm activity against Methicillin-resistant Staphylococcus aureus assessed as cell leakage and irregular surface at 1 to 2X MIC measured after 48 hrs by scanning electron microscopy. It is filed as functional, organism-based.
The subject of assay [15] is Staphylococcus aureus. Nature of the assay: Anti-biofilm activity against Methicillin-resistant Staphylococcus aureus assessed as biofilm volume/area at 2XMIC measured after 48 hrs by crystal violet staining based phase contrast microscopy (reference value: 18.37 +/-1.14 um3/um2). It is filed as functional.
The next assay concerns Klebsiella pneumoniae. Nature of the assay: Antibacterial activity against clinically isolated Klebsiella pneumoniae RBRJ019 assessed as inhibition of bacterial growth at 50 uM measured after 48 hrs by agar well diffusion method. It counts as functional. To be noted: read-out: IZ.
For assay [16], the target named is T1, 4,4'-diapophytoene synthase (Staphylococcus aureus) (UniProt A9JQL9).
T1 sequence (whole entry): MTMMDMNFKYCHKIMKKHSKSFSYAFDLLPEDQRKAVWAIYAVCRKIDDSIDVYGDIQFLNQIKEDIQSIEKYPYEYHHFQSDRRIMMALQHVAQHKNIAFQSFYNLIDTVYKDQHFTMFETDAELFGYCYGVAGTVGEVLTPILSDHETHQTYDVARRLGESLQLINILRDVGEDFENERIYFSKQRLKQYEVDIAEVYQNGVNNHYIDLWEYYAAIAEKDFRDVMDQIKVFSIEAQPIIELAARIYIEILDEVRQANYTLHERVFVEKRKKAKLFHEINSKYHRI
Nature of the assay: Inhibition of CrtM in Methicillin-resistant Staphylococcus aureus assessed as inhibition of staphyloxanthin production by measuring reduction in 4,4'-diapophytoene level at 1/4XMIC measured after 24 hrs by spectroscopic analysis. The method in brief: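 Cells pelleted, PBS-washed, extracted overnight in methanol at 37 °C. Supernatant absorbance read at 462 nm (staphyloxanthin), 286 nm (4,4′-diapophytoene), 435 nm (4,4′-diaponeurosporene) or 455 nm (4,4′-diaponeurosporenic acid). % inhibition = (control − treated)/control × 100.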

The subject of assay [17] is Staphylococcus aureus. The assay is described as follows: Bactericidal activity against Methicillin-resistant Staphylococcus aureus ATCC 33591 assessed as inhibition of bacterial growth measured after 48 hrs by agar plate method. It counts as functional. The method in brief: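 MBC: aliquots from microdilution wells without colour change subcultured on drug-free Mueller Hinton agar, 48 h at 37 °C aerobically. MBC is the lowest concentration with no visible growth. Triplicate.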

For the next assay, the system named is Enterococcus faecalis. The assay is described as follows: Antibacterial activity against Enterococcus faecalis MTCC 439 assessed as inhibition of bacterial growth at 50 uM measured after 48 hrs by agar well diffusion method. It counts as functional. Conditions: read-out: IZ.
The subject of assay [18] is Staphylococcus aureus. Nature of the assay: Anti-biofilm activity against Methicillin-resistant Staphylococcus aureus assessed as mean thickness of biofilm at 2XMIC measured after 48 hrs by crystal violet staining based phase contrast microscopy (reference value: 15.03+/-1.63 um). It is filed as functional.
In assay [19] the test system is Staphylococcus aureus. Nature of the assay: Anti-biofilm activity against Methicillin-resistant Staphylococcus aureus assessed as mean thickness of biofilm at 1/2XMIC measured after 48 hrs by crystal violet staining based phase contrast microscopy (reference value: 15.03+/-1.63 um). It is filed as functional.

Regarding `Cc1ccc(C(C)C)c(OCc2cn(CCCN3C(=O)C(=O)c4ccccc43)nn2)c1`, the zone of inhibition at 50 µM with Pseudomonas aeruginosa is 22.3 mm; in assay [1], 25.5 mm; with Escherichia coli it was 20.3 mm; with Staphylococcus aureus [4], 27.5 mm; in the assay with Staphylococcus aureus [12], 28.8 mm; in the assay on Klebsiella pneumoniae, 20.2 mm. In addition, in the assay on Enterococcus faecalis, the zone of inhibition at 50 µM worked out at 18.5 mm. For the same compound, the outcome in the assay with Staphylococcus aureus [2], in the assay with Staphylococcus aureus [3], with Galleria mellonella and with Staphylococcus aureus [14] was Active. For the same compound, the entries for the “inhibition (INH)” value with Staphylococcus aureus [5], in the assay with Staphylococcus aureus [6] and in the assay on Staphylococcus aureus [7] were 89.63%, 78.43% and 96.21%, respectively. Further, the Activity stood at 1.11 um with Staphylococcus aureus [8]; 3.48 um3/um2 with Staphylococcus aureus [10]; 1.83% in the assay with Staphylococcus aureus [11]; 0.69 um3/um2 in the assay with Staphylococcus aureus [15]; 0.16 um in the assay with Staphylococcus aureus [18]; 2.97 um with Staphylococcus aureus [19]. For the same compound, the MBC in [9] is 7.8 µM (≈ 3.26 µg/mL); in the assay with Staphylococcus aureus [13], 3.9 µM (≈ 1.63 µg/mL); in the assay with Staphylococcus aureus [17], 7.8 µM (≈ 3.26 µg/mL). In addition, the inhibition in assay [16] is 86%.
